For series [1], the target named is T1, HsY430A mutant of Hs-SAHH (Homo sapiens, UniProt P23526, Y430A).
T1 sequence (P23526 1-432 Y430A): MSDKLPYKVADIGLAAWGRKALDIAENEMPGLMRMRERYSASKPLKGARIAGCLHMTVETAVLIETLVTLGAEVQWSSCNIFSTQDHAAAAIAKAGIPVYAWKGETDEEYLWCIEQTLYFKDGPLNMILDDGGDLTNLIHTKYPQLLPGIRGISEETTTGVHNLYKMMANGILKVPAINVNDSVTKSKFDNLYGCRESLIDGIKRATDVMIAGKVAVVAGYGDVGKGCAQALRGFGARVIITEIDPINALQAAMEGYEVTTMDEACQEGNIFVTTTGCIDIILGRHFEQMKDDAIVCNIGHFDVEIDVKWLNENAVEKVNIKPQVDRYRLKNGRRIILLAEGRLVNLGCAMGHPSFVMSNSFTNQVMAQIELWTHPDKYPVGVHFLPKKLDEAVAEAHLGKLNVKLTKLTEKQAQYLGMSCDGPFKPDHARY
Put plainly: association kinetics of NAD^+ with apo-enzyme. The class given is binding.

Series [2] deals with TcY435A mutant of Tc-SAHH. Put plainly: association kinetics of NAD^+ with apo-enzyme. The series is classed as binding, Trypanosoma cruzi. Particulars: 23 °C, pH 7.4.
In series [3] the target is T1, HsY430A mutant of Hs-SAHH. Put plainly: dissociation of NAD^+. The series is classed as binding.
Series [4] has as its system TcY435A mutant of Tc-SAHH. Briefly: dissociation of NAD^+. The class given is binding, Trypanosoma cruzi.
Series [5] deals with T1, HsY430A mutant of Hs-SAHH. Briefly: cofactor content of isolated and reconstituted mutant enzyme. The class given is binding.
In series [6] the test system is TcK431A mutant of Tc-SAHH. Put plainly: cofactor content of isolated and reconstituted mutant enzyme. The class given is binding, Trypanosoma cruzi. The procedure, abridged: (§1)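 Apo-enzyme preparation: mutants expressed in E. coli were precipitated three times with 80% (v/v) acid ammonium sulfate plus 2–5 mM DTT (pH 2.92, 3.12, then 7.2). Pellets were redissolved in 50 mM phosphate pH 7.2 with 1 mM EDTA. Apo protein (10 mg/mL) was incubated with 1 mM NAD+ or NADH for 12 h at 4 °C, then purified by Superdex 200 gel filtration.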

The subject of series [7] is TcY435A mutant of Tc-SAHH. Described as above. The series is classed as binding, Trypanosoma cruzi. The procedure, abridged:
as §1

The target of series [8] is Hs-SAHH. Particulars: 23 °C, pH 7.4, cited from earlier work.
In series [9] the target is Tc-SAHH. Particulars: 23 °C, pH 7.4, cited from earlier work.
Series [10] relates to Hs-SAHH. Particulars: cited from earlier work.
In series [11] the test system is Tc-SAHH. Particulars: cited from earlier work.
Series [12] deals with K431A mutant of Trypanosoma cruzi S-adenosylhomocysteine hydrolase (TcK431A) (Trypanosoma cruzi). Briefly: SEC.
For series [13], the target named is Y435A mutant of Trypanosoma cruzi S-adenosylhomocysteine hydrolase (TcY435A) (Trypanosoma cruzi). Put plainly: SEC. A general note: SEC sorts molecules by how far they enter the pores of the column.
The series “SEC” concerns the molecule itself. Put plainly: SEC.
Where [14] appears, read: binding to non-functional sites of apo-SAHH.
Setting [15] is: read-out: Kf, binding to fully functional sites of holo-SAHH.
Setting [16] is: read-out: Ko, binding to fully functional sites of apo-SAHH.
[17] abbreviates: Table 2 (23 °C, pH 7.4), value is 10^6 x koff.
Setting [18] is: enzyme as isolated from the expression system, HPLC.
The mark [19] stands for this setting: enzyme as isolated from the expression system, fluorescence.

Like-named read-outs stand apart in the source and are kept apart here.

In the case of `NC(=O)C1=CN([C@@H]2O[C@H](COP(=O)(O)OP(=O)(O)OC[C@H]3O[C@@H](n4cnc5c(N)ncnc54)[C@H](O)[C@@H]3O)[C@@H](O)[C@H]2O)C=CC1` [NAD^+, β-nicotinamide adenine dinucleotide], the “Kd, koff/(ka/Ka)” value was 0.75 ± 0.095 µM in series [1] (23 °C, pH 7.4); 1000 ± 300 µM in series [2]; 0.007 ± 0.003 µM on Hs-SAHH [8]; 0.069 ± 0.018 µM on Tc-SAHH [9]. Moreover, the Ka in [1] (23 °C, pH 7.4, binding to non-functional sites of apo-SAHH) was 17 ± 2 µM; in [2] (setting [14]), 0.39 ± 0.04 mM; at Hs-SAHH [8] (setting [14]), 19 ± 8 µM; on Tc-SAHH [9] (setting [14]), 3.8 ± 0.6 µM. In addition, the “n (Hill coefficient for Ko)” value in [1] (23 °C, pH 7.4, fast-binding sites) came to 0.9 ± 0.1. For the same molecule, the “10^−3kon” value is recorded as 0.54 ± 0.04 M^−1s^−1 in [1] (23 °C, pH 7.4, value is 10^−3 x kon); 1.9 ± 0.04 M^−1s^−1 in the series with Hs-SAHH [8] (value is 10^−3 x kon); 0.68 ± 0.02 M^−1s^−1 in the series with Tc-SAHH [9] (value is 10^−3 x kon). Also, in [1] (HsY430A vs Hs-SAHH), the “decrease of the on-rate, mutant vs wild type” value stood at 4 fold. Further, the Kd in series [1] (read-out: Kd, koff/kon, 23 °C, pH 7.4) turned out to be 0.784 ± 0.064 µM; in series [1] (read-out: Kf, 23 °C, pH 7.4, binding to fully functional sites of holo-SAHH) it was 2 ± 0.3 µM; in [1] (read-out: Ko, 23 °C, pH 7.4, binding to fully functional sites of apo-SAHH) it was 432 ± 93 µM; in series [2] (read-out: Kd, koff/kon), 1600 ± 200 µM; in [2] (setting [15]), 200 ± 30 µM; in series [2] (setting [16]), 2600 ± 1000 µM. Besides, the Kd at Hs-SAHH [8] (read-out: Kd, koff/kon) was 0.01 ± 0.002 µM; on Hs-SAHH [8] (setting [15]) it was 1.4 ± 0.3 µM; at Hs-SAHH [8] (setting [16]), 33 ± 4 µM; on Tc-SAHH [9] (read-out: Kd, koff/kon), 0.161 ± 0.03 µM; on Tc-SAHH [9] (setting [15]), 1.8 ± 0.4 µM; at Tc-SAHH [9] (setting [16]), 38 ± 9 µM. This molecule had a kon in series [2] of 18 ± 2 M⁻¹ s⁻¹. The same molecule returned a ka/Ka in series [2] (binding and transformation of apo-sites to holo-sites) of 29 ± 9 M⁻¹ s⁻¹. Further, in [2] (transformation of non-functional apo-sites to functional holo-sites), the ka stood at 11 ± 0.4 s⁻¹. Moreover, the koff is on record as 4.2 ± 0.1 × 10^−4 s^−1 in series [3] (30 °C, pH 7.4); 2.8 ± 0.2 × 10^−2 s^−1 in series [4] (24 °C, pH 7.4); 1.9 ± 0.3 × 10^−5 s^−1 with Hs-SAHH [10] (30 °C, pH 7.4, wild-type enzyme); 1.1 ± 0.2 × 10^−4 s^−1 in the series on Tc-SAHH [11] (24 °C, pH 7.4, wild-type enzyme). For the same molecule, the entries for the “10^6koff” value (in series [3] (setting [17]); with Hs-SAHH [10] (setting [17]); in the series with Tc-SAHH [11] (setting [17])) were 420 ± 10 s^−1, 19 ± 3 s^−1 and 110 ± 20 s^−1, respectively. Besides, the “10^3koff” value in series [4] (Table 2 (23 °C, pH 7.4), value is 10^3 x koff) was 28 ± 2 s^−1. For the same molecule, the “active-site occupancy by NAD^+” value in series [5] (setting [18]) is reported as 30 ± 5%; in series [7] (setting [18]), 18 ± 1%. Also, the “occupancy after reconstitution of apo-enzyme with NAD^+” value in series [6] (attempted reconstitution) and in series [7] (attempted reconstitution) was “no detectable occupancy” in each case.

Consider `NC(=O)C1=CN([C@@H]2O[C@H](COP(=O)(O)OP(=O)(O)OC[C@H]3O[C@@H](n4cnc5c(N)ncnc54)[C@H](O)[C@@H]3O)[C@@H](O)[C@H]2O)C=CC1` [NADH, β-nicotinamide adenine dinucleotide, reduced form], for which the “occupancy after reconstitution of apo-enzyme with NADH” value in [5] (1 mM NADH, 12 h, 4 °C, fluorescence) was 94 ± 1%; in [6] (attempted reconstitution) it was “no detectable occupancy”; in series [7] (attempted reconstitution), “no detectable occupancy”. For the same molecule, the “active-site occupancy by NADH” value in [5] (setting [19]) is 86 ± 5%; in series [6] (setting [19]), 1.30 ± 0.03%; in series [7] (setting [19]) it was 90 ± 1%.

Regarding “K431A mutant of Trypanosoma cruzi S-adenosylhomocysteine hydrolase (TcK431A) (enzyme)”, the stoichiometry N in [12] was found to be 4.

Turning to “Y435A mutant of Trypanosoma cruzi S-adenosylhomocysteine hydrolase (TcY435A) (enzyme)”, the stoichiometry N in series [13] was 4.

B1: Y430A mutant of human S-adenosylhomocysteine hydrolase (HsY430A) (enzyme)
chain: MSDKLPYKVADIGLAAWGRKALDIAENEMPGLMRMRERYSASKPLKGARIAGCLHMTVETAVLIETLVTLGAEVQWSSCNIFSTQDHAAAAIAKAGIPVYAWKGETDEEYLWCIEQTLYFKDGPLNMILDDGGDLTNLIHTKYPQLLPGIRGISEETTTGVHNLYKMMANGILKVPAINVNDSVTKSKFDNLYGCRESLIDGIKRATDVMIAGKVAVVAGYGDVGKGCAQALRGFGARVIITEIDPINALQAAMEGYEVTTMDEACQEGNIFVTTTGCIDIILGRHFEQMKDDAIVCNIGHFDVEIDVKWLNENAVEKVNIKPQVDRYRLKNGRRIILLAEGRLVNLGCAMGHPSFVMSNSFTNQVMAQIELWTHPDKYPVGVHFLPKKLDEAVAEAHLGKLNVKLTKLTEKQAQYLGMSCDGPFKPDHARY
For B1, in “SEC”, the “stoichiometry N” value came out at 4.

One may read the kon as the rate constant with which the complex forms. A high value points to fast association. A word on the stoichiometry N: it is a count of units in the complex or per binding partner.

(Values after publication PMC2962933 (Biochemistry, 2010).)
